Assay results gathered from unrelated publications.
Protocols differ between the studies behind these lines.
Target: Non-receptor tyrosine-protein kinase TNK1 (TNK1, Homo sapiens, UniProt Q13470)
Sequence (Q13470 1-666, as in one of the studies): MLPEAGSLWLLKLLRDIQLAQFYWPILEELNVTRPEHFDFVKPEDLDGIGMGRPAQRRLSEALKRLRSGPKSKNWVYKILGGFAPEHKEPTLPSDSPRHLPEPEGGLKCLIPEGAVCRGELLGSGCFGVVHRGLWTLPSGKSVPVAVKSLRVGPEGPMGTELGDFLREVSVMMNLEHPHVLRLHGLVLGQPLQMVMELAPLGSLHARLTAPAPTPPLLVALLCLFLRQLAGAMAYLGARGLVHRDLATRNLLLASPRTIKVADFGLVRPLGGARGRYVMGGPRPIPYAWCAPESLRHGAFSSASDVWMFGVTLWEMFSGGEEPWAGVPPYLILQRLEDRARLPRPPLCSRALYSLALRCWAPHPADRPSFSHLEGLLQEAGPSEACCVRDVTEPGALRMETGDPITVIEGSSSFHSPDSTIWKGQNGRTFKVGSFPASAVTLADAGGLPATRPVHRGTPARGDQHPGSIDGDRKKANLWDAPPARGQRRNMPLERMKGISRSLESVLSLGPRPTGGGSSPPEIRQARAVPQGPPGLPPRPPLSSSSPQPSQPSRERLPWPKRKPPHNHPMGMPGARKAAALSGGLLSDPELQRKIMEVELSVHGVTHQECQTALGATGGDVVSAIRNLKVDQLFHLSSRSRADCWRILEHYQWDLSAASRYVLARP

SMILES | test | conditions | measurement | result
Cc1ccc(C(=O)Nc2ccc(CN3CCN(C)CC3)c(C(F)(F)F)c2)cc1C#Cc1cnc2cccnn12 | enzyme activity, inhibitor | 23.5 nM | remaining activity | 13%
CCOC(=O)c1cc2cc(-c3cc(C(=O)NCc4ccc(C(=O)O)cc4)nn3C)ccc2[nH]1 | cell-free assay, competition with immobilised ligand | 0.1 µM | remaining binding | 88%
Nc1ncnc2occ(-c3ccc(NC(=O)Nc4cc(C(F)(F)F)ccc4F)cc3)c12 | cell-free assay, inhibitor | 20 µM | remaining signal | 6.8%
CC(C)(C)c1nc2c(s1)c1nc(N)ncc1c1ccc(NS(=O)(=O)c3c(F)cccc3F)c(F)c12 | enzyme activity, inhibitor, radiometric | 1 µM | remaining activity | 82%
CC/C(=N\NC(=O)NCc1cccc(O)c1)c1ccc(O)c(C)c1O | enzyme activity, inhibitor | 0.1 µM | inhibition | -1.1%
c1nc2c(Nc3ccc4c(c3)OCCO4)nc(Nc3ccc4c(c3)OCCO4)nc2[nH]1 | enzyme activity, inhibitor | 10 µM | activity vs control | 14%
Cc1sc(C(=O)NC2COC2)cc1-n1cc(NC(=O)Nc2c(F)cccc2Cl)cn1 | enzyme activity, inhibitor | 10 µM | remaining activity | 105%
CC(C)(O)[C@H]1CC[C@H](Nc2ccc3ncc(-c4cccc(C(F)(F)F)c4)n3n2)CC1 | enzyme activity, inhibitor | 1 µM | remaining activity | 52.4%
CC(=O)N1CCC(c2ccc(C(=O)NC(=N)N)cc2C(F)(F)F)CC1 | cell-free assay, competition with immobilised ligand | 1 µM | remaining binding | 89%
O=C(Nc1cnn(-c2csc(C(=O)NC3COC3)c2)c1)Nc1ccccc1Cl | enzyme activity, inhibitor | 5 µM | remaining activity | 100%
